{"source": "ChEMBL document CHEMBL1142155", "about": "“Human beta-defensins kill Candida albicans in an energy-dependent and salt-sensitive manner without causing membrane disruption” (2007)", "key": {"Candida albicans [1]": {"test_system": "Candida albicans", "assay": "Induction of membrane permeabilization in Candida albicans assessed as calcein release at 0.8 uM after 90 min", "assay_type": "functional", "procedure,_shortened": "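Early-stationary yeast washed in 10 mM NaPB, loaded at 10⁷/ml with 5 μM (final) calcein-AM for 2 h at room temperature, then washed four times; 10⁶ cells given 0.8 μM hBD-3 or 32 μM Hst 5. Fluorescence (ex 485/em 530 nm) read every 5 min for 90 min. Percent release = (I_r − I_bkg)/(I_int − I_bkg) × 100, where I_int comes from boiling 10 min. Mean ± SD of three experiments.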"}, "Candida albicans [2]": {"test_system": "Candida albicans", "assay": "Induction of ATP efflux in Candida albicans CAF4-2 at 1 uM", "assay_type": "functional, organism-based", "procedure,_shortened": "(§1)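 10⁴ C. albicans cells given 31 μM Hst 5 or 1 μM hBD-3, with or without 2 h pretreatment in 1 mM NaN₃. Extracellular ATP read by luminometry at 0, 5, 15, 30, 45 and 60 min. Values come from per-experiment ATP standard curves, as pmol ATP per 10⁴ cells.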"}, "Candida albicans [3]": {"test_system": "Candida albicans", "assay": "Induction of ATP efflux in Candida albicans CAF4-2 at 1 uM in presence of 1 mM sodium azide", "assay_type": "functional, organism-based", "procedure,_shortened": "as §1"}}, "note": "Activity calls are given as the source filed them. No cut-off for these calls is given here."}
{"smiles": "CC[C@H](C)C(NC(=O)CN)C(=O)N[C@H](C(=O)N[C@@H](CC(N)=O)C(=O)N[C@H](C(=O)N[C@@H](CC(C)C)C(=O)N[C@@H](CCC(N)=O)C(=O)N[C@@H](CCCCN)C(=O)N[C@@H](Cc1ccc(O)cc1)C(=O)N[C@@H](Cc1ccc(O)cc1)C(=O)N[C@@H](CS)C(=O)N[C@@H](CCCNC(=N)N)C(=O)N[C@H](C(=O)N[C@@H](CCCNC(=N)N)C(=O)NCC(=O)NCC(=O)N[C@@H](CCCNC(=N)N)C(=O)N[C@@H](CS)C(=O)N[C@@H](C)C(=O)N[C@H](C(=O)N[C@@H](CC(C)C)C(=O)N[C@@H](CO)C(=O)N[C@@H](CS)C(=O)N[C@@H](CC(C)C)C(=O)N1CCC[C@H]1C(=O)N[C@@H](CCCCN)C(=O)N[C@@H](CCC(=O)O)C(=O)N[C@@H](CCC(=O)O)C(=O)N[C@@H](CCC(N)=O)C(=O)N[C@H](C(=O)NCC(=O)N[C@@H](CCCCN)C(=O)N[C@@H](CS)C(=O)N[C@@H](CO)C(=O)N[C@H](C(=O)N[C@@H](CCCNC(=N)N)C(=O)NCC(=O)N[C@@H](CCCNC(=N)N)C(=O)N[C@@H](CCCCN)C(=O)N[C@@H](CS)C(=O)N[C@@H](CS)C(=O)N[C@@H](CCCNC(=N)N)C(=O)N[C@@H](CCCNC(=N)N)C(=O)N[C@@H](CCCCN)C(=O)N[C@@H](CCCCN)C(=O)O)[C@@H](C)O)[C@@H](C)CC)C(C)C)C(C)C)[C@@H](C)O)[C@@H](C)CC", "note": "(stereo partly drawn)", "values": [{"measurement": "Activity", "setting": "Candida albicans [1]", "result": 24.2, "unit": "%"}, {"measurement": "Activity", "setting": "Candida albicans [2]", "result": "Active"}, {"measurement": "Activity", "setting": "Candida albicans [3]", "result": "inactive"}]}
